Compound activity as filed in PubChem.
OX1R antag-1 – antagonists of human orexin 1 receptor; O43613; CHO/OX1R cells, Fluo-8 calcium fluorescence, orexin A; inhibition, % at 5 µM; 330,000 compounds, 0.43% hits; AID 434989;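 active means inhibition above its plate's threshold, mean inhibition of all tested compounds on the plate plus 3 SD, cut at about 37% in these data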
Target sequence (O43613 whole entry, looked up): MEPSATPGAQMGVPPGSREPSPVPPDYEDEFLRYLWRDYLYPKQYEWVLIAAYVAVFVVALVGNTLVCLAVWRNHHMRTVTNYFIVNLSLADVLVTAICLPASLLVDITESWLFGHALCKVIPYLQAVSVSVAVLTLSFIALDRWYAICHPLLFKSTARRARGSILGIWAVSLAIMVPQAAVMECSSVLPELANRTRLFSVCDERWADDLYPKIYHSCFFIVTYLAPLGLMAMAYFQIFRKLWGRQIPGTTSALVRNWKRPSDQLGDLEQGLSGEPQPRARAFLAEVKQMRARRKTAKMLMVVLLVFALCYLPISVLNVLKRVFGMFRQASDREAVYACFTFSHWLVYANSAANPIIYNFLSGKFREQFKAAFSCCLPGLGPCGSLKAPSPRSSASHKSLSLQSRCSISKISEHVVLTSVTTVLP
TAAR1 antag – human TAAR1 antagonism; AID 624466; CHO RD-HGA16 TAAR1, Fluo-8 calcium fluorescence, antagonist; 360,000 compounds, 1.5% hits; inhibition, % at 3 µM;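 active means inhibition above a per-plate cutoff, the mean inhibition of test compounds on that plate plus 3 SD, cut at about 49% in these data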
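test system = CHO RD-HGA16 cells bearing hTAAR1 | replication = singlicate | controls = DMSO-only wells and EC80 β-PEA-stimulated wells | reagent = EC80 β-phenethylamine stimulus | read-out basis = percent inhibition of PEA-evoked calcium signal, max/basal emission ratio | schedule = seeding 17-24 h prior, 75-min 37 °C, 30-min RT dye loading | signal = kinetic Fluo-8 calcium fluorescence measurement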
OX1R antag-2 – antagonists of human orexin 1 receptor (OX1R). OX1R-expressing cells, FRET antagonist read-out. inhibition, % at 6.6 µM. 330,000 compounds, 1.8% hits. AID 485270; in the data active means inhibition mostly above about 38%, no sharp cut-off; inactive means mostly below about 40%
CHO parental Ca – counter-screen for OX1R antagonists: effect in parental CHO cells; 330,000 compounds, 0.63% hits; parental CHO-K1, ATP-induced calcium, Fluo-8 fluorescence; inhibition, % at 5.6 µM; AID 463079;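 active means inhibition above that plate's mean sample inhibition plus 3 SD, cut at about 26% in these data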
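Test system: untransfected parental CHO cell line; also added: ATP stimulus; dosing: 5.6 µM, single dose; signal: calcium-sensitive Fluo-8 fluorescence; measure: percent inhibition of ATP-evoked calcium rise, normalized to controls; benchmarks: low control ATP plus DMSO, high control DMSO only; replication: one well per compound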
TAAR1 agonist – agonists of human TAAR1; CHO RD-HGA16 TAAR1, Fluo-8 calcium fluorescence; vehicle wells 0%, saturating PEA agonist 100%; activation, % at 3 µM; 360,000 compounds, 0.99% hits; AID 624467;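 active means activation above the mean activation of all test compounds in the run plus 3 SD, cut at about 38% in these data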
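Test system: RD-HGA16 (CHO) cells co-expressing Gα16 and hTAAR1; dosing: one-point dosing at 3 µM (nominal); timing: 17-24 h seeding, 75 min 37 °C dye, 30 min RT; signal: kinetic Fluo-8 calcium fluorescence; read-out basis: % activation relative to PEA EC100 response; controls: DMSO and PEA EC100; replicates: n 1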
GPR7 antag – human neuropeptides B/W receptor 1 antagonism; GPR7-expressing cells, fluorescence antagonist assay; 290,000 compounds, 1.1% hits; P48145; inhibition, % at 4.4 µM; in the data active means inhibition above about 16%, passing the limit was not always enough;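 further: cells stimulated with the agonist NPW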
GPR7 antag cf – human GPR7 antagonism, confirmation assay; shares compounds with GPR7 antag; GPR7-expressing cells, calcium fluorescence antagonist mode; inhibition, % at 4.4 µM; 2,400 compounds, 52% hits; in the data active means inhibition above about 24%;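 further: stimulated with the GPR7 agonist NPW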
MCHR1 antag – MCHR1 (human) antagonism in GPR7 counter-screen. shares compounds with GPR7 antag. MCHR1-expressing cells, fluorescence antagonist assay. inhibition, % at 4.4 µM. 2,400 compounds, 62% hits. AID 2148; in the data active means inhibition above about 22%
Of the large screens only hits and unclear results are named; the others gave an inactive call (follow-up assays come after a bar, where shown). Compounds with a hit are over-represented: about 4.5% of the library has one in this group of screens.

NS(=O)(=O)c1cccc(NC(=O)COC(=O)CC2CC3CCC2C3)c1 (stereo unspecified)	GPR7 antag 36 | GPR7 antag cf inactive | MCHR1 antag inactive
COc1cccc(NC(=O)CN2CCN(S(=O)(=O)c3ccc(C(C)C)cc3)CC2)c1	GPR7 antag 35 | GPR7 antag cf 38 | MCHR1 antag 29
Oc1ccccc1Nc1nc(NCc2ccco2)c2ccccc2n1	none
O=C(COc1ccc(F)cc1)N1CCc2ccccc2C1	GPR7 antag 28 | GPR7 antag cf inactive | MCHR1 antag inactive
CCOC(=O)N1CCC(N(C(=O)Nc2cccc(OC)c2)C(C)CC)CC1 (stereo unspecified)	GPR7 antag 32 | GPR7 antag cf inactive | MCHR1 antag inactive
Cc1cc(Nc2ccccc2)n(CCO)n1	none
CC1CCc2c(nc3sc4c(c3c2N)CCCC4)C1 (stereo unspecified)	GPR7 antag 22 | GPR7 antag cf inactive | MCHR1 antag inactive
CN1C2CCC1/C(=C\c1ccccc1F)C(=O)/C2=C/c1ccccc1F	GPR7 antag 28 | GPR7 antag cf inactive | MCHR1 antag 34
Cc1nn(CC(=O)Nc2ccccc2C(F)(F)F)c(=O)c2cccn12	GPR7 antag 31.3 | GPR7 antag cf inactive | MCHR1 antag inactive
CCOc1ccccc1-n1c(C)nc2cc(C(=O)O)ccc21	GPR7 antag 27.5 | GPR7 antag cf inactive | MCHR1 antag inactive
CCC(CC)C1=NN2C(=N)/C(=C\c3cc(C)n(-c4cccc(C)c4)c3C)C(=O)N=C2S1	none
CN1C(=O)CSc2ccc(NC(=O)NCc3ccccc3)cc21	none
COc1ccc(C=O)cc1COc1ccc([N+](=O)[O-])c(C)c1	GPR7 antag 23 | GPR7 antag cf 49 | MCHR1 antag 44
O=C(CN1CCN(CC(=O)Nc2ccccc2Cl)CC1)Nc1ccc(F)c(F)c1	GPR7 antag 48 | GPR7 antag cf 42 | MCHR1 antag 61
COc1ccc(CCNC(=O)C2CCN(S(=O)(=O)c3c(C)noc3C)CC2)cc1OC	GPR7 antag 29 | GPR7 antag cf inactive | MCHR1 antag inactive
COc1ccc(CCNCC(O)Cn2c3ccccc3c3ccccc32)cc1OC (stereo unspecified)	GPR7 antag 43 | GPR7 antag cf 56 | MCHR1 antag 74
O=C(CNS(=O)(=O)c1ccc2ccccc2c1)NCCc1ccccn1	none
CC1(C)NC(=O)N(CC(=O)Nc2cc(S(=O)(=O)N3CCOCC3)ccc2N2CCOCC2)C1=O	GPR7 antag 27 (no result: TAAR1 antag, TAAR1 agonist) | GPR7 antag cf inactive | MCHR1 antag inactive
CC(C)c1ccc(NC2CCCN(C(=O)c3cnsn3)C2)cc1 (stereo unspecified)	none
CC(C(=O)Nc1nccs1)c1ccc([N+](=O)[O-])cc1 (stereo unspecified)	GPR7 antag 37 | GPR7 antag cf inactive | MCHR1 antag inactive
CCc1ccc(OCc2nnc(NC(=O)c3cccs3)s2)cc1	GPR7 antag 25 | GPR7 antag cf inactive | MCHR1 antag inactive
O=C(CC[C@H]1O[C@@H](n2ccc(=O)[nH]c2=O)[C@H](O)[C@@H]1O)N[C@H](Cc1ccccc1)C(=O)NCc1cccs1	none (no result: OX1R antag-1, OX1R antag-2, CHO parental Ca, GPR7 antag)
NS(=O)(=O)c1ccc(CNC(=S)Nc2ccc(Cl)c(Cl)c2)cc1	GPR7 antag 33 | GPR7 antag cf 41 | MCHR1 antag 40
COC(=O)[C@@H](NCc1ccc(B(O)O)cc1)C(C)C	none (no result: OX1R antag-1, OX1R antag-2, CHO parental Ca, GPR7 antag)
Cc1cccc(C(C)C)c1NC(=O)CSc1cccc[n+]1[O-]	none (no result: GPR7 antag)
COCCN(C(=O)CSc1nnc(-c2ccc(C)c(C)c2)o1)c1c(N)n(CC(C)C)c(=O)[nH]c1=O	none (no result: GPR7 antag)
CCCCN(C)C(=O)c1nc2ccccn2c1CN1CCN(C/C=C/c2ccccc2)CC1	GPR7 antag 26.3 | GPR7 antag cf 29.4 | MCHR1 antag inactive
O=C(Nc1ccc(OC(F)(F)F)cc1)Nc1cccnc1	GPR7 antag 22 | GPR7 antag cf inactive | MCHR1 antag 30
